Data: ChEMBL document CHEMBL5046302, “Identification and Evaluation of Brominated Carbazoles as a Novel Antibiotic Adjuvant Scaffold in MRSA” (2022)
Active and inactive are the calls of the source. The rule behind the calls is not given here.

What was measured:
Format in all cases: functional
[1] = test system: Staphylococcus aureus; experiment: (§1) Potentiation of oxacillin induced antibacterial activity against methicillin-resistant Staphylococcus aureus USA300 harboring stk1 deletion mutant co-transfected with a plasmid bearing stk1 assessed as fold change in oxacillin MIC at 50 uM after 18 hrs by CLSI protocol based broth microdilution assay
[2] = test system: Staphylococcus aureus; experiment: Potentiation of oxacillin induced antibacterial activity against methicillin-resistant Staphylococcus aureus USA300 harboring stk1 deletion mutant assessed as fold change in oxacillin MIC at 50 uM after 18 hrs by CLSI protocol based broth microdilution assay
[3] = test system: Staphylococcus aureus; experiment: Potentiation of oxacillin induced antibacterial activity against methicillin-resistant Staphylococcus aureus assessed as fold decrease in mecA gene expression at 50 uM by RT-qPCR analysis
In short: (§2)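 Fold dampening is the relative mRNA level of the gene, normalised to 16S rRNA, in oxacillin-treated cells divided by that in cells cotreated with oxacillin plus carbazole. Carbazole was used at 25 or 50 μM, as given in each line.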

[4] = test system: Staphylococcus aureus; experiment: Upregulation of blaZ gene expression in methicillin-resistant Staphylococcus aureus ATCC 43300 at 50 uM by RT-PCR method
[5] = test system: Staphylococcus aureus; experiment: Potentiation of oxacillin induced antibacterial activity against methicillin-resistant Staphylococcus aureus assessed as fold decrease in mecI gene expression at 50 uM by RT-qPCR analysis; in short: as §2
[6] = test system: Staphylococcus aureus; experiment: Potentiation of oxacillin induced antibacterial activity against methicillin-resistant Staphylococcus aureus assessed as fold decrease in blaZ gene expression at 50 uM by RT-qPCR analysis; in short: as §2
[7] = test system: Staphylococcus aureus; experiment: Upregulation of blaZ gene expression in methicillin-resistant Staphylococcus aureus USA100 at 50 uM by RT-PCR method
[8] = test system: Staphylococcus aureus; experiment: Potentiation of cefoxitin induced antibacterial activity against methicillin-resistant Staphylococcus aureus COL assessed as cefoxitin MIC at 25 uM after 18 hrs by CLSI protocol based broth microdilution assay
[9] = test system: Staphylococcus aureus; experiment: Potentiation of ampicillin induced antibacterial activity against methicillin-resistant Staphylococcus aureus COL assessed as ampicillin MIC at 25 uM after 18 hrs by CLSI protocol based broth microdilution assay
[10] = test system: Staphylococcus aureus; experiment: Potentiation of oxacillin induced antibacterial activity against methicillin-resistant Staphylococcus aureus USA100 assessed as oxacillin MIC at 25 uM after 18 hrs by CLSI protocol based broth microdilution assay
[11] = test system: Staphylococcus aureus; experiment: Potentiation of ceftazidime induced antibacterial activity against methicillin-resistant Staphylococcus aureus USA300 assessed as fold change in ceftazidime MIC at 25 uM after 18 hrs by CLSI protocol based broth microdilution assay
[12] = test system: Staphylococcus aureus; experiment: Potentiation of ampicillin induced antibacterial activity against methicillin-resistant Staphylococcus aureus ATCC 43300 assessed as ampicillin MIC at 25 uM after 18 hrs by CLSI protocol based broth microdilution assay
[13] = test system: Staphylococcus aureus; experiment: as §1, with “25” for “50”
[14] = test system: Staphylococcus aureus; experiment: Potentiation of ceftazidime induced antibacterial activity against methicillin-resistant Staphylococcus aureus ATCC 43300 assessed as ceftazidime MIC at 25 uM after 18 hrs by CLSI protocol based broth microdilution assay
[15] = test system: Staphylococcus aureus; experiment: Upregulation of blaZ gene expression in methicillin-resistant Staphylococcus aureus USA100 at 25 uM by RT-PCR method
[16] = test system: Staphylococcus aureus; experiment: Potentiation of oxacillin induced antibacterial activity against methicillin-resistant Staphylococcus aureus USA300 assessed as fold change in oxacillin MIC at 25 uM after 18 hrs by CLSI protocol based broth microdilution assay
[17] = test system: Staphylococcus aureus; experiment: Potentiation of methicillin induced antibacterial activity against methicillin-resistant Staphylococcus aureus COL assessed as fold change in methicillin MIC at 25 uM after 18 hrs by CLSI protocol based broth microdilution assay
[18] = test system: Staphylococcus aureus; experiment: Potentiation of ampicillin induced antibacterial activity against methicillin-resistant Staphylococcus aureus COL assessed as fold change in ampicillin MIC at 25 uM after 18 hrs by CLSI protocol based broth microdilution assay
[19] = test system: Staphylococcus aureus; experiment: Potentiation of ampicillin induced antibacterial activity against methicillin-resistant Staphylococcus aureus USA100 assessed as fold change in ampicillin MIC at 25 uM after 18 hrs by CLSI protocol based broth microdilution assay
[20] = test system: Staphylococcus aureus; experiment: Potentiation of methicillin induced antibacterial activity against methicillin-resistant Staphylococcus aureus COL assessed as methicillin MIC at 25 uM after 18 hrs by CLSI protocol based broth microdilution assay
[21] = test system: Staphylococcus aureus; experiment: Potentiation of cefoxitin induced antibacterial activity against methicillin-resistant Staphylococcus aureus USA100 assessed as cefoxitin MIC at 25 uM after 18 hrs by CLSI protocol based broth microdilution assay
[22] = test system: Staphylococcus aureus; experiment: Potentiation of oxacillin induced antibacterial activity against methicillin-resistant Staphylococcus aureus ATCC 43300 assessed as fold change in oxacillin MIC at 25 uM after 18 hrs by CLSI protocol based broth microdilution assay
[23] = test system: Staphylococcus aureus; experiment: Potentiation of ceftazidime induced antibacterial activity against methicillin-resistant Staphylococcus aureus USA100 assessed as ceftazidime MIC at 25 uM after 18 hrs by CLSI protocol based broth microdilution assay
[24] = test system: Staphylococcus aureus; experiment: Potentiation of ceftazidime induced antibacterial activity against methicillin-resistant Staphylococcus aureus COL assessed as ceftazidime MIC at 25 uM after 18 hrs by CLSI protocol based broth microdilution assay
[25] = test system: Staphylococcus aureus; experiment: Potentiation of methicillin induced antibacterial activity against methicillin-resistant Staphylococcus aureus ATCC 43300 assessed as fold change in methicillin MIC at 25 uM after 18 hrs by CLSI protocol based broth microdilution assay
[26] = test system: Staphylococcus aureus; experiment: Potentiation of oxacillin induced antibacterial activity against methicillin-resistant Staphylococcus aureus assessed as fold decrease in blaI gene expression at 25 uM by RT-qPCR analysis; in short: as §2
[27] = test system: Staphylococcus aureus; experiment: Potentiation of cefoxitin induced antibacterial activity against methicillin-resistant Staphylococcus aureus USA100 assessed as fold change in cefoxitin MIC at 25 uM after 18 hrs by CLSI protocol based broth microdilution assay
[28] = test system: Staphylococcus aureus; experiment: Potentiation of cefoxitin induced antibacterial activity against methicillin-resistant Staphylococcus aureus ATCC 43300 assessed as fold change in cefoxitin MIC at 25 uM after 18 hrs by CLSI protocol based broth microdilution assay
[29] = test system: Staphylococcus aureus; experiment: Potentiation of methicillin induced antibacterial activity against methicillin-resistant Staphylococcus aureus ATCC 43300 assessed as methicillin MIC at 25 uM after 18 hrs by CLSI protocol based broth microdilution assay
[30] = test system: Staphylococcus aureus; experiment: Potentiation of ampicillin induced antibacterial activity against methicillin-resistant Staphylococcus aureus USA300 assessed as ampicillin MIC at 25 uM after 18 hrs by CLSI protocol based broth microdilution assay
[31] = test system: Staphylococcus aureus; experiment: Potentiation of oxacillin induced antibacterial activity against methicillin-resistant Staphylococcus aureus USA300 harboring stk1 deletion mutant co-transfected with a plasmid bearing stk1 assessed as oxacillin MIC at 25 uM after 18 hrs by CLSI protocol based broth microdilution assay
[32] = test system: Staphylococcus aureus; experiment: Potentiation of ceftazidime induced antibacterial activity against methicillin-resistant Staphylococcus aureus COL assessed as fold change in ceftazidime MIC at 25 uM after 18 hrs by CLSI protocol based broth microdilution assay
[33] = test system: Staphylococcus aureus; experiment: Potentiation of oxacillin induced antibacterial activity against methicillin-resistant Staphylococcus aureus assessed as fold decrease in mecI gene expression at 25 uM by RT-qPCR analysis; in short: as §2

Brc1cccc2c1[nH]c1ccccc12
fold change (FC) [1]: 4 | fold change (FC) [2]: 1 | fold change (FC) [3]: 1.39 | Activity [4]: inactive | fold change (FC) [5]: 0.67 | fold change (FC) [6]: 3.86 | Activity [7]: inactive

Brc1cccc2[nH]c3ccccc3c12
MIC [8]: 256 µg/mL | MIC [9]: 32 µg/mL | MIC [10]: 16 µg/mL | fold change (FC) [11]: 1 | MIC [12]: 16 µg/mL | fold change (FC) [13]: 8 | MIC [14]: 64 µg/mL | Activity [15]: inactive | fold change (FC) [16]: 4 | fold change (FC) [17]: 1 | fold change (FC) [18]: 1 | fold change (FC) [19]: 4 | MIC [20]: 1020 µg/mL | MIC [21]: 64 µg/mL | fold change (FC) [22]: 4 | MIC [23]: 512 µg/mL | MIC [24]: 1020 µg/mL | fold change (FC) [25]: 1 | fold change (FC) [26]: 4.65 | fold change (FC) [27]: 4 | fold change (FC) [28]: 4 | MIC [29]: 4 µg/mL | MIC [30]: 2 µg/mL | MIC [31]: 0.5 µg/mL | fold change (FC) [32]: 1 | fold change (FC) [33]: 1.28
